Common to all, as to assay type: functional
Assay [1] concerns Escherichia coli. Briefly: Antimicrobial activity against Escherichia coli at 1 ug/mL after 48 hrs by cup plate agar diffusion method. The conditions noted are these: read-out: IZ. An outline of the steps:
(§1)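 Cup plate agar diffusion. Compounds dissolved in DMSO at 1 µg/mL. Plates incubated 48 h at 37 °C, then inhibition zone diameter measured in mm. DMSO served as solvent control and ampicillin as reference.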
In general terms: A growth-free zone around the sample is the usual read-out of agar diffusion tests.

Assay [2] relates to Pseudomonas aeruginosa. Briefly: Antimicrobial activity against Pseudomonas aeruginosa at 1 ug/mL after 48 hrs by cup plate agar diffusion method. The conditions noted are these: read-out: IZ. The procedure, abridged: as §1
The subject of assay [3] is MCF7. Briefly: Cytotoxicity against human MCF7 cells assessed as inhibition of cell viability at 25 ug/mL after 48 hrs by MTT assay. The conditions noted are these: MCF7, 48 h. An outline of the steps: (§2)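 MCF7 cells kept in DMEM with 10% FBS, 2 mM L-glutamine and antibiotics at 37 °C, 5% CO2. Cells plated at 0.5 × 10⁵ per well in serum-free medium and exposed for 48 h to DMSO-dissolved compound (25, 50, 100 µg/mL). MTT then added for 4 h and formazan dissolved in acidified isopropanol. Absorbance read at 570 nm in triplicate, expressed as % viability versus untreated cells.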
(Tetrazolium assays rely on reduction of a dye to a coloured formazan, in cell work by metabolically active cells.)

Assay [4] concerns Staphylococcus aureus. Briefly: Antimicrobial activity against Staphylococcus aureus at 1 ug/mL after 48 hrs by cup plate agar diffusion method. The conditions noted are these: read-out: IZ. An outline of the steps:
as §1

Assay [5] concerns MCF7. Briefly: Cytotoxicity against human MCF7 cells assessed as inhibition of cell viability at 100 ug/mL after 48 hrs by MTT assay. The following applies: MCF7, 48 h. An outline of the steps:
as §2

Assay [6] has as its system MCF7. Briefly: Cytotoxicity against human MCF7 cells assessed as inhibition of cell viability at 50 ug/mL after 48 hrs by MTT assay. The following applies: MCF7, 48 h. The procedure, abridged: as §2
The subject of assay [7] is Bacillus subtilis. Briefly: Antimicrobial activity against Bacillus subtilis at 1 ug/mL after 48 hrs by cup plate agar diffusion method. The following applies: read-out: IZ. An outline of the steps:
as §1

The results in this text go back to ChEMBL document CHEMBL1795304, “Synthesis, antitumor and antimicrobial activities of 4-(4-chlorophenyl)-3-cyano-2-(β-O-glycosyloxy)-6-(thien-2-yl)-nicotinonitrile” (2011).

Each structure is given as a SMILES string.

With `CC(=O)OC[C@H]1O[C@@H](Oc2nc(-c3cccs3)cc(-c3ccc(Cl)cc3)c2C#N)[C@H](OC(C)=O)[C@@H](OC(C)=O)[C@@H]1OC(C)=O`, the zone of inhibition at 1 µg/mL was determined as 3 mm in assay [1], 13 mm in assay [2], 8 mm in assay [4] and 11 mm in assay [7]. In assay [3], the inhibition at 25 µg/mL is 0%. Besides, the inhibition at 100 µg/mL in assay [5] amounted to 10%. In addition, the inhibition at 50 µg/mL in assay [6] was found to be 5%.
Consider `CC(=O)OC[C@H]1O[C@@H](Oc2nc(-c3cccs3)cc(-c3ccc(Cl)cc3)c2C#N)[C@H](OC(C)=O)[C@@H](OC(C)=O)[C@H]1OC(C)=O`, for which the zone of inhibition at 1 µg/mL in assay [1] is 5 mm; in assay [2], 26 mm; in assay [4], 12 mm; in assay [7], 10 mm. The inhibition at 25 µg/mL in assay [3] came to 0%. Also, the inhibition at 100 µg/mL in assay [5] came out at 20%. Also, the inhibition at 50 µg/mL in assay [6] came out at 5%.
Consider `N#Cc1c(-c2ccc(Cl)cc2)cc(-c2cccs2)nc1O[C@@H]1O[C@H](CO)[C@@H](O)[C@H](O)[C@H]1O`, for which the zone of inhibition at 1 µg/mL in assay [1] amounted to 0 mm; in assay [2], 0 mm; in assay [4], 3 mm; in assay [7], 1 mm. Moreover, the inhibition at 25 µg/mL in assay [3] was 0%. In addition, the inhibition at 100 µg/mL in assay [5] amounted to 0%. In addition, the inhibition at 50 µg/mL in assay [6] was 0%.
`N#Cc1c(-c2ccc(Cl)cc2)cc(-c2cccs2)nc1O[C@@H]1O[C@H](CO)[C@H](O)[C@H](O)[C@H]1O`: the zone of inhibition at 1 µg/mL in assay [1], in assay [2], in assay [4] and in assay [7] was 0 mm in each case.
For `CC(=O)OC[C@H]1O[C@@H](Oc2nc(-c3cccs3)cc(-c3ccc(Cl)cc3)c2C#N)[C@H](OC(C)=O)[C@H]1OC(C)=O`, in assay [3], the inhibition at 25 µg/mL was 0%. Moreover, in assay [5], the inhibition at 100 µg/mL worked out at 8%. The inhibition at 50 µg/mL in assay [6] amounted to 0%.
Consider `CC(=O)OC[C@H]1O[C@@H](Oc2nc(-c3cccs3)cc(-c3ccc(Cl)cc3)c2C#N)[C@H](OC(C)=O)[C@@H]1OC(C)=O`, for which the zone of inhibition at 1 µg/mL in assay [1] amounted to 3 mm; in assay [2], 25 mm; in assay [4], 9 mm; in assay [7], 8 mm. In addition, the inhibition at 25 µg/mL in assay [3] worked out at 2%. Moreover, in assay [5], the inhibition at 100 µg/mL was 12%. In assay [6], the inhibition at 50 µg/mL was 7%.
In the case of `N#Cc1c(-c2ccc(Cl)cc2)cc(-c2cccs2)nc1O[C@@H]1O[C@H](CO)[C@H](O)[C@H]1O`, the zone of inhibition at 1 µg/mL in assay [1] is 2 mm; in assay [2] it was 9 mm; in assay [4], 3 mm; in assay [7], 3.5 mm.
Consider `N#Cc1c(-c2ccc(Cl)cc2)cc(-c2cccs2)nc1O[C@@H]1O[C@H](CO)[C@@H](O)[C@H]1O`, for which the zone of inhibition at 1 µg/mL turned out to be 6 mm in assay [1], 28 mm in assay [2], 10 mm in assay [4] and 7 mm in assay [7]. In addition, the inhibition at 25 µg/mL in assay [3] came out at 0%. In addition, in assay [5], the inhibition at 100 µg/mL was 0%. The inhibition at 50 µg/mL in assay [6] was determined as 0%.
In the case of `CC(=O)OC[C@H]1O[C@@H](O[C@H]2[C@H](OC(C)=O)[C@@H](OC(C)=O)[C@H](Oc3nc(-c4cccs4)cc(-c4ccc(Cl)cc4)c3C#N)O[C@@H]2COC(C)=O)[C@H](OC(C)=O)[C@@H](OC(C)=O)[C@H]1OC(C)=O`, the inhibition at 25 µg/mL in assay [3] turned out to be 0%. In addition, in assay [5], the inhibition at 100 µg/mL worked out at 10%. Besides, the inhibition at 50 µg/mL in assay [6] is 5%.
`N#Cc1c(-c2ccc(Cl)cc2)cc(-c2cccs2)nc1O[C@@H]1O[C@H](CO)[C@@H](O[C@@H]2O[C@H](CO)[C@H](O)[C@H](O)[C@H]2O)[C@H](O)[C@H]1O`: the zone of inhibition at 1 µg/mL in assay [1] was determined as 0 mm; in assay [2], 10 mm; in assay [4] it was 5 mm; in assay [7] it was 3 mm.
For the compound `CC1(C)S[C@@H]2[C@H](NC(=O)[C@H](N)c3ccccc3)C(=O)N2[C@H]1C(=O)O` [AMPICILLIN], the zone of inhibition at 1 µg/mL in assay [1] was determined as 2 mm; in assay [2], 23 mm; in assay [4] it was 7 mm; in assay [7], 6 mm.
Take `COc1cccc2c1C(=O)c1c(O)c3c(c(O)c1C2=O)C[C@@](O)(C(=O)CO)C[C@@H]3O[C@H]1C[C@H](N)[C@H](O)[C@H](C)O1` [DOXORUBICIN]: in assay [3], the inhibition at 25 µg/mL came to 6%. Besides, the inhibition at 100 µg/mL in assay [5] was determined as 50%. Further, in assay [6], the inhibition at 50 µg/mL came out at 15%.
In the case of `O=c1[nH]cc(F)c(=O)[nH]1` [FLUOROURACIL], the inhibition at 25 µg/mL in assay [3] is 0%. Further, in assay [5], the inhibition at 100 µg/mL came out at 7%. Moreover, in assay [6], the inhibition at 50 µg/mL amounted to 0%.

Broadly, the inhibition is the relative decrease from the control value, in per cent.
